Measurements as given in publication PMC3523390 (Molecular pharmacology, 2010).
Where two headings read alike, the source gives them in different places.

Legend:
hPPARγ LBD [1] = molecular target: T1, hPPARγ LBD (Homo sapiens, UniProt P37231); assay: LanthaScreen TR-FRET PPARγ competitive ligand binding assay; details: for Ki: hPPARγ LBD, displacement of Fluormone Pan-PPAR Green, Cheng-Prusoff
T1 sequence (P37231 238-503 limits assumed): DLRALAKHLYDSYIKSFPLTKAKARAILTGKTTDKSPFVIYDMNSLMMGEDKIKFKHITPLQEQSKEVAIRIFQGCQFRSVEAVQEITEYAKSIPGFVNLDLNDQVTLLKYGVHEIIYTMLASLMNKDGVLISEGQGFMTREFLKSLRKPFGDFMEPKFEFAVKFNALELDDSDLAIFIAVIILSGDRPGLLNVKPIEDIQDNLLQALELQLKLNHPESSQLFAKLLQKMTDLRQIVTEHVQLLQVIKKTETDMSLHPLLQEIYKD

3T3-L1 preadipocytes = assay: 3T3-L1 adipocyte differentiation; format: cell-based, rodent; details: 10 μM compound, 7 to 8 days
Outline: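 Mouse 3T3-L1 preadipocytes grown in DMEM with 10% calf serum to confluence (day −2), held 2 more days, then switched at day 0 to DMEM with 10% FCS, 1 μg/ml insulin and test compound (DMSO ≤0.1% final). Medium renewed every 2 days to day 7–8. Cells formalin-fixed 1 h, Oil Red O-stained 10 min, photographed; bound dye eluted in isopropanol, read at 550 nm.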

hPPARγ = molecular target: T2, hPPARγ (Homo sapiens, UniProt P37231); assay: PPAR luciferase reporter gene transactivation in HEK-293 cells; format: cell-based; details: for hPPARγ Maximal Fold Activation / EC50: HEK-293, 18 h, N.D. = not detected up to 100 μM; for hPPARγ Maximal Fold Activation: fold induction vs DMSO; for concentration to reach saturation response (maximal activation): hPPARγ luciferase reporter, HEK-293; for EC50: read-out: hPPARγ EC50
T2 sequence (P37231 1-477 isoform P37231-2): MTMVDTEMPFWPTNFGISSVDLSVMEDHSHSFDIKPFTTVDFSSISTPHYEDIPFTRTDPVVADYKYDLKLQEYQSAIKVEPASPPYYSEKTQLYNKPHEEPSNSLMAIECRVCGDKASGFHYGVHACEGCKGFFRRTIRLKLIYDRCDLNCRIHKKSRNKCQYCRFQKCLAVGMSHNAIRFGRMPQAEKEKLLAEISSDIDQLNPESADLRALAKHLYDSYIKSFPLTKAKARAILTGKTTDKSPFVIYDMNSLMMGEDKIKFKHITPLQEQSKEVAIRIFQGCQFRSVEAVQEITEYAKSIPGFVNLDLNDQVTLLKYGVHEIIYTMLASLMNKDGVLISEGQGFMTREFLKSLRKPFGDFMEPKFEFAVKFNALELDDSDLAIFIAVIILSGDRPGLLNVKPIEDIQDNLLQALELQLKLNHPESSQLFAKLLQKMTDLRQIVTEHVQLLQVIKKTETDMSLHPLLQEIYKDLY

Mouse PPARγ = molecular target: T3, Mouse PPARγ (Mus musculus, UniProt P37238); assay: as above; format: cell-based; details: for Mouse PPARγ Maximal Fold Activation: fold induction vs DMSO
T3 sequence (P37238 1-505): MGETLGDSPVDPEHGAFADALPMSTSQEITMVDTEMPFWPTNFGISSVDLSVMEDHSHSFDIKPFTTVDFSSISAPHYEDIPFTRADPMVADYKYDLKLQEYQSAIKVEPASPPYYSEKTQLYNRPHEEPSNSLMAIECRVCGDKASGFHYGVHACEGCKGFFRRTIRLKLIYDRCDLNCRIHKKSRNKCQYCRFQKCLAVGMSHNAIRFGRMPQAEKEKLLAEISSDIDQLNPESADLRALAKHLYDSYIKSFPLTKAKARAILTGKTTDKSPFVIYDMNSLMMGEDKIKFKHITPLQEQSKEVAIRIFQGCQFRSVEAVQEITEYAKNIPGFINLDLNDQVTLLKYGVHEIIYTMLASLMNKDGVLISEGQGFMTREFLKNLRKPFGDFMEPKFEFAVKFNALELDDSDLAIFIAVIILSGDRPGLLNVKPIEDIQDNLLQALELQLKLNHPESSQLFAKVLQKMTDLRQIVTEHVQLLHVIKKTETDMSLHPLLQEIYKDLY

[2] = tested on: 3T3-L1 cells and C3H10T1/2 cells; details: ref Choi et al., 2009; cited from earlier work
[3] = tested on: type 2 diabetic Goto-Kakizaki rats; details: ref Sohn et al., 2007; cited from earlier work
hPPARγ LBD [4] = molecular target: T1, hPPARγ LBD; assay: LanthaScreen TR-FRET PPARγ coactivator; format: biochemical; details: 1 h incubation, 520 nm/495 nm ratio
hPPARα = molecular target: T4, hPPARα (Homo sapiens, UniProt Q07869); assay: PPAR luciferase reporter gene transactivation in HEK-293 cells; format: cell-based; details: HEK-293, 18 h, fold induction vs DMSO; N.D. = not detected up to 100 μM
T4 sequence (Q07869 1-468): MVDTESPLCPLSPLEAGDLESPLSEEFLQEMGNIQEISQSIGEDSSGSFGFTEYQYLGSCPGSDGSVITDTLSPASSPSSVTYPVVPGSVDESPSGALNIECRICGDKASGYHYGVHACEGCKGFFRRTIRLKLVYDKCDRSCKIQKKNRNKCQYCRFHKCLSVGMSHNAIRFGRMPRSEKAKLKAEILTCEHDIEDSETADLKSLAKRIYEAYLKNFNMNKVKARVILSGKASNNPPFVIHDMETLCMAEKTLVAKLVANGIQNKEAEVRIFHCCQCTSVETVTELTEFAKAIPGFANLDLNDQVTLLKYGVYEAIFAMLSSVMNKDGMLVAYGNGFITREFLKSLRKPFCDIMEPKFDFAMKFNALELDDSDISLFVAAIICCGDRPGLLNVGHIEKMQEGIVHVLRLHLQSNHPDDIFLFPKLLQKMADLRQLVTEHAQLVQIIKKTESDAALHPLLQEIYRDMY

[5] = HEK-293, 18 h, N.D. = not detected up to 100 μM
[6] = read-out: Mouse PPARγ EC50, HEK-293, 18 h, N.D. = not detected up to 100 μM

| Structure (SMILES) | Ki (hPPARγ LBD [1]) [nM] | adipogenic activity (differentiation to adipocytes, Oil Red O) (3T3-L1 preadipocytes) | hPPARγ Maximal Fold Activation (hPPARγ) | concentration to reach saturation response (maximal activation) (hPPARγ) | EC50 (hPPARγ) [nM] | Mouse PPARγ Maximal Fold Activation (Mouse PPARγ; [5]) | EC50 (Mouse PPARγ; [6]) [nM] | also measured |
| --- | --- | --- | --- | --- | --- | --- | --- | --- |
| C=CCc1cc(OC)c(O)c(-c2cc(CC=C)cc(OC)c2O)c1 [Compound 1, dieugenol] | 240 | induced 3T3-L1 preadipocyte differentiation | 3.58 | approximately 1 μM | 620 | 2.93 | 930 | – |
| CCCc1cc(OC)c(O)c(-c2cc(CCC)cc(OC)c2O)c1 [Compound 2, tetrahydrodieugenol] | 320 | induced 3T3-L1 preadipocyte differentiation | 3.34 | approximately 1 μM | 330 | 2.98 | 380 | – |
| C=CCc1ccc(O)c(-c2cc(CC=C)ccc2O)c1 [Compound 3, magnolol] | – | induced 3T3-L1 preadipocyte differentiation | – | – | – | – | – | adipocyte differentiation [2]: enhances adipocyte differentiation; fasting blood glucose [3]: decreased; plasma insulin levels [3]: decreased; EC50 (Mouse PPARγ): 1140 nM |
| C=CCc1ccc(O)c(OC)c1 [Compound 4, eugenol, reference compound] | – | no adipogenic activity | – | – | – | – | – | binding to the hPPARγ LBD (hPPARγ LBD [1]; test concentrations up to 100 μM): did not bind to the receptor at all; TRAP220/DRIP-2 coactivator peptide recruitment to the PPARγ LBD (hPPARγ LBD [4]): not active |
| CC(C)(Sc1ccc(CCN(CCCCC2CCCCC2)C(=O)NC2CCCCC2)cc1)C(=O)O [GW7647] | – | – | – | – | – | – | – | hPPARα Maximal Fold Activation (hPPARα): 3.09 |
